Values after ≈ are worked out from the molar mass of the structure shown. Like-named read-outs stand apart in the source and are kept apart here. One block for each compound: values may come before it.
Columns and labels:
[1] = Amplex red REDOX assay
In short: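 Test compound (20 nL) was pinned into HBSS (1.26 mM CaCl2, 0.49 mM MgCl2, 1 g/L D-glucose), and background fluorescence was read (ex/em 525/598 nm). An equal volume of 2X Amplex Red mix (100 µM Amplex Red, 200 µM DTT, 2 U/mL HRP in HBSS) was added. After 15 min at room temperature the plate was re-read; ΔRFU = 15 min − 0 min. DMSO was the negative control; walrycin B and […] were positive controls.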

[2] = target: T1, human fumarate hydratase (Homo sapiens, UniProt P07954); test: fluorescence-based FH assay coupled to MDH/diaphorase/resazurin; format: biochemical; settings: for Emax: read-out: Efficacy; for activity in FH assay (in words): human FH assay with fumarate
T1 sequence (P07954 45-510): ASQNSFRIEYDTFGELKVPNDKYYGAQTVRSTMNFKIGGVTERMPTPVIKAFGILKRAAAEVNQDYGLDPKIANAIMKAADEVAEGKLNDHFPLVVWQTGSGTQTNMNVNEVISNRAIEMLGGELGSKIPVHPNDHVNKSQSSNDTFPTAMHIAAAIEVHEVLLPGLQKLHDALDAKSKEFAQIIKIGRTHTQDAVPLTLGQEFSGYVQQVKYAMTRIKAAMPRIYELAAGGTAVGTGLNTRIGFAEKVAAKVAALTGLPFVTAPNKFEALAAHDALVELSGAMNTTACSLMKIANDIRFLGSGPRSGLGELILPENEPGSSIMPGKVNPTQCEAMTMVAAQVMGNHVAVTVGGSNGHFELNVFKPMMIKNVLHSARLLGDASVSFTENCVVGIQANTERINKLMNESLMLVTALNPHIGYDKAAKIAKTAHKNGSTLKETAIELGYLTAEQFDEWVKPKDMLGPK

[3] = target: T1, human fumarate hydratase; test: microscale thermophoresis; format: binding
In short: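 Recombinant C-terminally His-tagged human FH (200 nM) was labelled with RED-tris-NTA dye (100 nM) in PBS-T pH 7.4, mixed 1:1 for 30 min at RT, and spun 15,000 x g. Compound: 16-point 1:2 DMSO series from 10 mM, diluted 20-fold in PBS-T, mixed 1:1 with protein (50 nM FH), 2–3 min RT. Settings: LED 40%, MST 40%/60%, laser 30 s on. Kd taken from cold/hot regions.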

[4] = parallel artificial membrane permeability assay; format: in vitro ADME
[5] = rat microsomal stability assay; format: in vitro ADME; settings: liver microsomes
[6] = aqueous kinetic solubility assay; format: physicochemical; settings: aqueous medium, kinetic from dmso stock
[7] = target: T2, L-malate dehydrogenase from pig heart (Sus scrofa, UniProt P00346); test: malate dehydrogenase; format: biochemical; settings: read-out: Km value for MDH enzyme; 10 IU/ml MDH, 5 min, room temperature
T2 sequence (P00346 25-338): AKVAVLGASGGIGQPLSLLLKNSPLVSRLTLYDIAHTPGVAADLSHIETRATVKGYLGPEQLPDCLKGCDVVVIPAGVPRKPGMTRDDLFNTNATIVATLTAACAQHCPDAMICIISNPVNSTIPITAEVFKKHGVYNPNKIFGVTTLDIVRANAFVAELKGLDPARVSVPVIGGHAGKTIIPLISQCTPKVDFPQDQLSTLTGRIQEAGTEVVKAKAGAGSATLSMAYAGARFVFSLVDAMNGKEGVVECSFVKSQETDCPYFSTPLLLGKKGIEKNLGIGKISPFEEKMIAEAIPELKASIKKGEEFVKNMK

[8] = target: T3, malate dehydrogenase (Sus scrofa, UniProt P00346); test: MDH assay without malate; format: biochemical, pig; settings: no malate added
T3 sequence (P00346 25-338): T2 sequence (P00346 25-338)

[9] = target: T1, human fumarate hydratase; test: FH assay without fumarate; format: biochemical; settings: no fumarate added

Structure (SMILES): O=C1C(Cl)=C(Cl)C(=O)C(Cl)=C1Cl [Chloranil]
redox activity in amplex red assay (in words) [1]: strong REDOX activity

Structure (SMILES): O=C([O-])C(O)C(O)C(=O)[O-].[K+].[Na+] (centres unmarked) [Potassium sodium tartrate, reference compound]
activity in FH assay (in words) [2]: increased activity

Structure (SMILES): Cn1nc(-c2ccc(C(F)(F)F)cc2)nc2c(=O)n(C)c(=O)nc1-2 [Walrycin B]
redox activity in amplex red assay (in words) [1]: weak
redox activity in amplex red assay (in words) ([1]; listed as walrycin B): weak REDOX activity

Structure (SMILES): O=C(O)/C=C/C(=O)O [fumarate, reference compound]
Km ([2]; read-out: Km value for FH enzyme, 10 nM FH, 15 min, room temperature): 41 ± 1.1 µM

Structure (SMILES): O=C(O)CC(O)C(=O)O (centres unmarked) [malate]
Km [7]: 225 ± 30 µM

Structure (SMILES): O=C(O)C(O)C(O)C(=O)O (centres unmarked) [tartrate]
signal in MDH assay in the absence of malate (in words) [8]: can drive both enzymes
signal in FH assay in the absence of fumarate (in words) [9]: can drive both enzymes

Now from value to compound:

AC50 [2]: 8.89 µM
Emax [2]: 79.4%
Kd [3]: 18.3 µM
PAMPA permeability pH 5 [4]: 762.26 1×10–6 cm/s
PAMPA Permeability pH 7.4 [4]: 1,224.00 1×10–6 cm/s
PAMPA permeability at pH 7.4 (in words) [4]: high permeability
half-life [5]: 1.11 min
solubility [6]: 2.15 µg/mL (≈ 5.46 µM)
Structure (SMILES): Cn1c(=O)c2c(-c3ccc(Cl)cc3)n(CCc3ccccc3)cc2n(C)c1=O [NCGC00102736, 5-(4-chlorophenyl)-1,3-dimethyl-6-phenethyl-1,6-dihydro-2H-pyrrolo[3,4-d]pyrimidine-2,4(3H)-dione]

AC50 [2]: 25.1 µM
Emax [2]: 60.5%
Structure (SMILES): CCCCn1cc2c(c1-c1ccc(Cl)cc1)c(=O)n(C)c(=O)n2C [NCGC00115662, 6-butyl-5-(4-chlorophenyl)-1,3-dimethyl-1,6-dihydro-2H-pyrrolo[3,4-d]pyrimidine-2,4(3H)-dione]

AC50 [2]: 17.7 µM
Emax [2]: 52%
Structure (SMILES): Cn1c(=O)c2c(-c3ccc(Cl)cc3)n(Cc3ccc(Cl)cc3)cc2n(C)c1=O [NCGC00115664, 6-(4-chlorobenzyl)-5-(4-chlorophenyl)-1,3-dimethyl-1,6-dihydro-2H-pyrrolo[3,4-d]pyrimidine-2,4(3H)-dione]

AC50 [2]: 5.61 µM
Emax [2]: 35%
Structure (SMILES): CCCCCn1cc2c(c1-c1ccc(Cl)cc1)c(=O)n(C)c(=O)n2C [NCGC00115666, 5-(4-chlorophenyl)-1,3-dimethyl-6-pentyl-1,6-dihydro-2H-pyrrolo[3,4-d]pyrimidine-2,4(3H)-dione]

AC50 [2]: 15.8 µM
Emax [2]: 45.5%
Structure (SMILES): Cn1c(=O)c2c(-c3ccccc3Cl)n(Cc3ccc(Cl)cc3)cc2n(C)c1=O [NCGC00115668, 6-(4-chlorobenzyl)-5-(2-chlorophenyl)-1,3-dimethyl-1,6-dihydro-2H-pyrrolo[3,4-d]pyrimidine-2,4(3H)-dione]

AC50 [2]: 7.93 µM
Emax [2]: 60.1%
PAMPA permeability pH 5 [4]: 945.87 1×10–6 cm/s
PAMPA Permeability pH 7.4 [4]: Not conclusive
half-life [5]: 6.39 min
solubility [6]: < 1 µg/mL
Structure (SMILES): CCCCCn1cc2c(c1-c1ccc(Br)cc1)c(=O)n(C)c(=O)n2C [NCGC00117671, 5-(4-bromophenyl)-1,3-dimethyl-6-pentyl-1,6-dihydro-2H-pyrrolo[3,4-d]pyrimidine-2,4(3H)-dione]

AC50 [2]: 9.98 µM
Emax [2]: 79%
Kd [3]: 23.3 µM
PAMPA permeability pH 5 [4]: 1,194 1×10–6 cm/s
PAMPA Permeability pH 7.4 [4]: 1,507 1×10–6 cm/s
PAMPA permeability at pH 7.4 (in words) [4]: high permeability
half-life [5]: 7.68 min
solubility [6]: < 1 µg/mL
Structure (SMILES): CCCCn1cc2c(c1-c1ccc(Br)cc1)c(=O)n(C)c(=O)n2C [NCGC00117675, 5-(4-bromophenyl)-6-butyl-1,3-dimethyl-1,6-dihydro-2H-pyrrolo[3,4-d]pyrimidine-2,4(3H)-dione]

AC50 [2]: 7.06 µM
Emax [2]: 63.7%
PAMPA permeability pH 5 [4]: 590 1×10–6 cm/s
PAMPA Permeability pH 7.4 [4]: Not conclusive
half-life [5]: 1.23 min
solubility [6]: 14.7 µg/mL (≈ 33.5 µM)
Structure (SMILES): Cn1c(=O)c2c(-c3ccc(Br)cc3)n(CCc3ccccc3)cc2n(C)c1=O [NCGC00117693, 5-(4-bromophenyl)-1,3-dimethyl-6-phenethyl-1,6-dihydro-2H-pyrrolo[3,4-d]pyrimidine-2,4(3H)-dione]

AC50 [2]: 31.5 µM
Emax [2]: 79.5%
Structure (SMILES): COc1ccc(CCn2cc3c(c2-c2ccc(Br)cc2)c(=O)n(C)c(=O)n3C)cc1OC [NCGC00117695, 5-(4-bromophenyl)-6-(3,4-dimethoxyphenethyl)-1,3-dimethyl-1,6-dihydro-2H-pyrrolo[3,4-d]pyrimidine-2,4(3H)-dione]

AC50 [2]: 31.5 µM
Emax [2]: 49.7%
Structure (SMILES): CCCCCn1cc2c(c1-c1ccccc1Br)c(=O)n(C)c(=O)n2C [NCGC00117699, 5-(2-bromophenyl)-1,3-dimethyl-6-pentyl-1,6-dihydro-2H-pyrrolo[3,4-d]pyrimidine-2,4(3H)-dione]

AC50 [2]: 28.1 µM
Emax [2]: 78.1%
Structure (SMILES): Cn1c(=O)c2c(-c3ccccc3Br)n(Cc3ccccc3)cc2n(C)c1=O [NCGC00117701, 6-benzyl-5-(2-bromophenyl)-1,3-dimethyl-1,6-dihydro-2H-pyrrolo[3,4-d]pyrimidine-2,4(3H)-dione]

AC50 [2]: 25.1 µM
Emax [2]: 70%
Structure (SMILES): Cn1c(=O)c2c(-c3ccccc3Br)n(CCc3ccccc3)cc2n(C)c1=O [NCGC00117727, 5-(2-bromophenyl)-1,3-dimethyl-6-phenethyl-1,6-dihydro-2H-pyrrolo[3,4-d]pyrimidine-2,4(3H)-dione]

activity in FH assay (in words) [2]: inactive
Structure (SMILES): Cn1c(=O)c2c(-c3ccccc3)n(CCCO)cc2n(C)c1=O [NCGC00141286]

From publication PMC7340117 (SLAS discovery : advancing life sciences R & D, 2019)
